Source: PubChem BioAssay (Johns Hopkins Ion Channel Center)
RGS4 act – RGS4 potentiators or activators, primary screen, cell-based, HEK293 M3R inducible RGS4, calcium flux. carbachol calcium flux Fluo4; hits give low values. B-score at 10 µM. 0.92% of 310,000 active;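 active = B-score of the integrated calcium signal more than 4 SD below the library mean, with starting fluorescence not abnormally high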;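 note: negative B-score means reduced calcium response which marks RGS4 activation or potentiation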
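Reagent: ECmax carbachol challenge; Test system: M3R-expressing HEK293 line, RGS4 induced by doxycycline; Schedule: overnight RGS4 induction, 30 min dye load 37 °C, 20 min compound RT; Detection: calcium dye Fluo4 fluorescence; Read-out: Agonist-evoked peak-minus-minimum fluorescence over baseline, integrated ratio, B score.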
MrgX1 PAM – positive allosteric modulators of MrgX1, primary screen, HEK293 cells, Fluo-4 calcium flux; B-score at 10 µM; FDSS; hits give high values; 0.63% of 310,000 active; Mas-related G-protein coupled receptor member X1 (Homo sapiens), Q96LB2; AID 588675, 2011;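 active = plate-corrected calcium response at least 3 library SD above typical, normal starting fluorescence, not activating the receptor alone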;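 note: compound read alongside a low EC10 to EC30 dose of BAM8-22 agonist; peak minus trough fluorescence over baseline measured at the second addition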
Target sequence (Q96LB2 whole entry, looked up): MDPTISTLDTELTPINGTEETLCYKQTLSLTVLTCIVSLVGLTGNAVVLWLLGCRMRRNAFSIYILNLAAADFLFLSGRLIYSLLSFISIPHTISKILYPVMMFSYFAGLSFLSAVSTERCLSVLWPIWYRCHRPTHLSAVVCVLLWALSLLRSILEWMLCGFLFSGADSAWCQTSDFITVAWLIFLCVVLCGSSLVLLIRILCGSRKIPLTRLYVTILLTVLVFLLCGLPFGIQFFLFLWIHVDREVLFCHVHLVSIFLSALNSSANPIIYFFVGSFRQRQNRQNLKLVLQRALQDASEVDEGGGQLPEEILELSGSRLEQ
MrgX1 antagonist – antagonists of human MrgX1 receptor, primary screen, HEK293 cells, Fluo-4 calcium flux. AID 588676, 2011. Mas-related G-protein coupled receptor member X1 (Homo sapiens), Q96LB2. B-score at 10 µM. 1.3% of 310,000 active. BAM8-22 antagonism; hits give low values;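 active = calcium-response B-score plate-corrected more than 3 library SD below zero, starting fluorescence within 5 deviations, no agonist response on first addition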;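 note: peak minus trough fluorescence over baseline after final BAM8-22 challenge near maximal dose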
RGS4 block – RGS4 inhibitors, primary screen, cell-based, HEK293 M3R inducible RGS4, calcium flux. Regulator of G-protein signaling 4 (Homo sapiens), P49798. 0.45% of 310,000 active. B-score at 10 µM. AID 463165, 2010. Fluo-4 calcium flux; hits give high values; triggered by carbachol at its EC20;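 active = B-score, a plate-corrected calcium signal, over three deviations above library mean, with baseline fluorescence within five deviations of library mean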;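 note: RGS4 expression induced by doxycycline in cells with stable M3 receptor; B-score is computed from the integrated fluorescence ratio over baseline after carbachol; higher B-score means a larger calcium signal and so more RGS4 inhibition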
Target sequence (P49798 whole entry, looked up): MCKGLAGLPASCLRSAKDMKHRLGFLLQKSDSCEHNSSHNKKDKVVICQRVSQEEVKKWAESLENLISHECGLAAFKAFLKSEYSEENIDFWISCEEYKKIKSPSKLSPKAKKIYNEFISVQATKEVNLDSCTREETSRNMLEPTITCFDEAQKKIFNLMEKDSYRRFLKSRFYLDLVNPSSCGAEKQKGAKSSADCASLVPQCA
MrgX1 agonist – agonists of human MrgX1 receptor, primary screen, HEK293 cells, Fluo-4 calcium flux; Mas-related G-protein coupled receptor member X1 (Homo sapiens), Q96LB2; Fluo-4 calcium fluorescence, agonist mode; hits give high values; B-score at 10 µM; 0.44% of 310,000 active; AID 588627, 2011;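 active = calcium response B-score plate-corrected fluorescence ratio at least 3 library SD, with starting fluorescence B-score inside 5 SD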
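Material – MrgX1-expressing HEK293 cells · Input – 15,000 cells seeded per well · Dosing – compound as first of three additions · Times – overnight seeding, then 1 h dark dye loading · Measured by – kinetic Fluo-4 NW fluorescence of intracellular calcium · Read-out – B-scored fluorescence response ratio · Benchmarks – positive and negative control wells on each plate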
MrgX1 PAM conf – MrgX1 positive allosteric modulators, duplicate retest, confirmation, HEK293 cells, Fluo-4 calcium flux; activation (ratio percentage), % at 10 µM; AID 602413, 2012; Fluo-4 calcium fluorescence, FDSS; 13% of 1,200 active; shares compounds with MrgX1 PAM;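 active = ratio at least 3 SD above the weak peptide control, stable starting fluorescence, no direct agonism earlier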;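 note: compound followed by low BAM8-22 agonist challenge near EC20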
HEK293 Ca flux – nonspecific calcium signal in parental HEK293, confirmation, counter-screen for MrgX1 antagonist project, parental HEK293 cells, Fluo-4 calcium flux. Fluo-4 calcium fluorescence, FDSS. 2% of 4,000 active. fluorescence ratio F(max-min)/F0 at 10 µM. shares compounds with MrgX1 antagonist;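 active = duplicate-averaged calcium fluorescence ratio at least three times the standard deviation of buffer wells, a nonspecific response in parental cells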
HEK293 Ca counter – calcium response in parental HEK293 cells, primary screen, counter-screen for MrgX1 allosteric activator project, cell-based, Fluo-4 calcium flux, duplicate | shares compounds with MrgX1 antagonist | Fluo-4 fluorescence ratio; hits give high values | fluorescence ratio F(max-min)/F0 at 10 µM | 0.4% of 4,000 active;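 active = calcium fluorescence ratio, averaged over duplicates, at least 3 SD of the buffer-well ratio, meaning a nonspecific response in receptor-free cells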;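 note: untransfected parental HEK293 lacking MrgX1 used as counterscreen for MrgX1 allosteric activators; fluorescence change taken during the second addition on a kinetic imager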
HEK293 Ca cntr2 – calcium response in parental HEK293 cells, primary screen, counter-screen for MrgX1 agonist project, cell-based, Fluo-4 calcium flux, duplicate, agonist mode | 8.7% of 4,000 active | shares compounds with MrgX1 antagonist | fluorescence ratio F(max-min)/F0 at 10 µM | Fluo-4 calcium fluorescence (FDSS); hits give high values;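 active = calcium fluorescence ratio at least three times the spread of buffer wells, meaning a non-specific response in parental cells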
* marks the source's active call; other numbers are inactive results; i = inactive; · = no result shown. Rows were chosen to be rich in hits. Some 3.5% of all compounds tested hit in one or more screens of this group.

SMILES	RGS4 act	MrgX1 PAM	MrgX1 antagonist	RGS4 block	MrgX1 agonist	MrgX1 PAM conf	HEK293 Ca flux	HEK293 Ca counter	HEK293 Ca cntr2
O=C1CSC(c2ccc([N+](=O)[O-])cc2)N1c1ccccc1 (stereo not drawn)	i	i	i	i	i	·	·	·	·
COc1cc(/C=C2/C(=N)N3N=C(CC(=O)N4CCOCC4)SC3=NC2=O)ccc1OCc1ccccc1	i	19*	i	i	i	12%*	i	i	i
CC(C)N(Cc1nccn1C)C(=O)c1cc(COc2ccc(-n3cncn3)cc2)on1	i	i	i	i	i	·	·	·	·
COc1ccc(-c2nn(-c3ccccc3)cc2CO)cc1	i	10*	i	i	i	i	i	i	i
COc1ccccc1N1CCN(C2CCN(S(=O)(=O)c3ccc4ccccc4c3)CC2)CC1	i	i	i	i	i	·	·	·	·
COc1cccc(C(=O)N2CCN(CCCc3ccccc3)CC2)c1OC	·	i	i	·	i	·	·	·	·
COC(=O)c1ccc(C(=O)OC)c(NC(=S)N2CCN(c3cccc(Cl)c3)CC2)c1	i	i	i	i	i	·	·	·	·
c1ccc(-c2noc(-c3cccc4ccccc34)n2)nc1	i	8.4*	i	i	i	i	0.53*	i	i
CC(C)(C)c1ccc(O)c(/C=N\O)c1	i	38*	i	i	i	i	i	i	i
CN(Cc1cc([N+](=O)[O-])ccc1Cl)C(=O)C[n+]1ccccc1	i	i	i	i	i	·	·	·	·
NC(=O)CSc1nc(C23CC4CC(CC(C4)C2)C3)nc2ccccc12	i	17*	i	i	i	14%*	i	i	i
Cc1ccc(N(CC(=O)NCc2ccco2)C(=O)CNS(=O)(=O)c2ccc(F)cc2)c(C)c1	i	i	i	i	i	·	·	·	·
N#Cc1c(N)n(-c2ccccc2)c(=O)c2cc([N+](=O)[O-])ccc12	i	i	i	i	i	·	·	·	·
Oc1nc(Nc2cccc(Cl)c2)sc1/C=C1\C=Nc2ccccc21	i	i	i	i	i	·	·	·	·
Cc1ccc(NC2=NC(c3ccc(F)cc3)n3c(nc(C)cc3=O)N2)c(C)c1 (stereo not drawn)	i	i	i	i	i	·	·	·	·
COCc1cc(Sc2ccc(Cl)cc2)nc(-c2ccccc2)n1	i	14*	i	i	i	i	i	i	i
COc1cccc(CNS(=O)(=O)c2ccc3c(c2)oc(=O)n3C)c1	i	i	i	i	i	·	·	·	·
Cc1csc(NC(=O)C(F)(F)F)n1	i	i	i	i	i	·	·	·	·
CCNC(=S)N/N=C/c1ccc(OCC(=O)Nc2ccc(OC)cc2)c(OC)c1	i	i	i	i	i	·	·	·	·
Cc1nc(Nc2ccccc2)sc1C(=O)c1ccc(F)cc1	i	i	i	i	i	·	·	·	·
CCC1=NN2C(=N)/C(=C\c3ccc(SCc4ccco4)o3)C(=O)N=C2S1	i	22*	i	i	i	i	i	i	57*
CCOc1cc(/C=C2/C(=N)N3C(=NC2=O)SN=C3S(=O)(=O)C(C)C)ccc1OC(=O)c1ccco1	i	37*	i	i	i	41%*	i	i	48*
COc1ccccc1-c1ccc2nnc(SC)n2n1	i	i	i	i	i	·	·	·	·
Cc1ccc(C(=O)N2CCCC(CCC(=O)N3CCN(c4ccccn4)CC3)C2)cc1C (stereo not drawn)	i	7.8*	i	i	i	i	i	i	i
COc1cc(OC)c(OC)cc1NC(=O)CC1COc2ccccc2O1 (stereo not drawn)	i	i	i	i	i	·	·	·	·
SMILES	RGS4 act	MrgX1 PAM	MrgX1 antagonist	RGS4 block	MrgX1 agonist	MrgX1 PAM conf	HEK293 Ca flux	HEK293 Ca counter	HEK293 Ca cntr2
COc1ccc(N2CCOCC2)c(NC(=O)COc2cccc(C)c2C)c1	i	12*	i	i	i	i	i	i	i
COc1ccc(NC(=S)N2CCC(NC(=O)c3cccc(C)c3)CC2)cc1	i	i	i	i	i	·	·	·	·
O=C(Nc1scc(-c2ccccc2)c1C(=O)O)c1ccco1	i	i	i	i	i	·	·	·	·
O=C(COc1ccc(Cl)cc1Cl)NCCC1=CCCCC1	i	16*	i	i	i	5.0%*	i	i	i
Cc1nn(C)c(Nc2ccc(Br)cc2)c1Br	i	8.2*	i	i	i	i	i	i	i
CCCCCCSc1cc(-c2nc3cc(C)ccn3c2NC2CCCCC2)ccc1OC	i	i	i	i	i	·	·	·	·
CCCSc1nnc(N2C(=O)CC(c3ccsc3)C3=C2CCCC3=O)s1 (stereo not drawn)	i	8.8*	i	i	i	i	i	i	i
CCOC(=O)c1sc(NC(=O)/C=C/c2cnn(C)c2C)c(C(=O)OC(C)C)c1C	i	i	i	i	i	·	·	·	·
CCOC(=O)c1c(C)nc2c(c1-c1ccccc1)C(=O)c1ccccc1-2	i	9.3*	i	i	i	i	i	i	i
CCOC(=O)/C(C(=Nc1ccccc1)Nc1ccccc1)=C(\C)O	i	7.7*	i	i	i	i	i	i	i
Cc1ccccc1OCC(=O)Nc1ccccc1N1CCOCC1	i	6.8*	i	i	i	i	i	i	i
O=C(Cc1ccc2c(c1)CCCC2)Nc1ccccc1Br	i	7.3*	i	i	i	i	i	i	i
O=C(Cn1cc2c(n1)CCCC2)Nc1ccccc1Br	i	22*	i	i	i	i	i	i	i
CCCc1cc(-c2n[nH]c(=S)n2-c2cccc(C)c2)cs1	i	8*	i	i	i	i	i	i	i
